Measured values reported in ChEMBL document CHEMBL3616442, “Unconventional Knoevenagel-type indoles: Synthesis and cell-based studies for the identification of pro-apoptotic agents” (Eur J Med Chem, 2015).

Experiments:
MT4 = experiment: Antiproliferative activity against human MT4 cells after 96 hrs by MTT assay; assay type: functional, cell-based; settings: MT4, 96 h
Procedure, shortened: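 Exponentially growing MT-4 cells (CD4+ human T-cells carrying integrated HTLV-1 genome), seeded at 1×10^5 cells/mL in RPMI-1640 with 10% FCS and antibiotics. Serial dilutions of compound (DMSO stock 100 mM, diluted in medium), 37 °C, 5% CO₂, 96 h. Viability read by MTT. 50% inhibition versus untreated controls by linear regression. Mean ± SD of three independent determinations.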

CCRF-CEM = experiment: Cytotoxicity against human CCRF-CEM cells after 96 hrs by MTT assay; assay type: functional, cell-based
Procedure, shortened: (§1)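 ATCC cell lines, mycoplasma-free by Hoechst staining. Haematological lines in RPMI-1640, solid-tumour and normal fibroblast lines in their own media, all with 10% FCS and antibiotics, at 37 °C in 5% CO₂. Compounds added as serial dilutions from a 100 mM DMSO stock diluted in medium. Viability by MTT after 96 h at 37 °C. Mean ± SD of three independent determinations.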

WIL2-NS = experiment: Cytotoxicity against human WIL2-NS cells after 96 hrs by MTT assay; assay type: functional, cell-based; procedure, shortened: as §1
CCRF-SB = experiment: Cytotoxicity against human CCRF-SB cells after 96 hrs by MTT assay; assay type: functional, cell-based; procedure, shortened: as §1
MRC5 = experiment: Cytotoxicity against human MRC5 cells after 96 hrs by MTT assay; assay type: cell-based; settings: MRC5, 96 h; procedure, shortened: as §1
[1] = Cytotoxicity against human CRL7065 cells after 96 hrs by MTT assay; assay type: cell-based; settings: CRL-7065, 96 h; procedure, shortened: as §1
SK-MEL-28 = experiment: Cytotoxicity against human SK-MEL-28 cells after 96 hrs by MTT assay; assay type: functional, cell-based; settings: SK-MEL-28, 96 h; procedure, shortened: as §1
[2] = Cytotoxicity against human SKMES1 cells after 96 hrs by MTT assay; assay type: functional, cell-based; settings: SK-MES-1, 96 h; procedure, shortened: as §1
DU-145 = experiment: Cytotoxicity against human DU145 cells after 96 hrs by MTT assay; assay type: functional, cell-based; settings: DU-145, 96 h; procedure, shortened: as §1
HepG2 = experiment: Cytotoxicity against human HepG2 cells after 96 hrs by MTT assay; assay type: functional, cell-based; settings: HepG2, 96 h; procedure, shortened: as §1
MCF7 [3] = experiment: Cytotoxicity against human MCF7 cells after 96 hrs by MTT assay; assay type: functional, cell-based; settings: MCF7, 96 h; procedure, shortened: as §1
HL-60 [4] = experiment: Antiproliferative activity against human HL60 cells after 3 days incubation by alamar blue method; assay type: functional
Procedure, shortened: (§2)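 HL-60 and K562 grown in RPMI 1640, MCF-7 in DMEM, each with 10% FCS, penicillin G and streptomycin. Seeded at 4x10⁴ (HL-60, K562) or 2x10⁴ (MCF-7) cells per well with serial compound dilutions, incubated 3 days at 37 °C. Alamar blue added for 3 h at 37 °C in the dark, fluorescence read at ex 544/em 590 nm. IC50 versus untreated controls by linear regression.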

K562 [5] = experiment: Antiproliferative activity against human K562 cells after 3 days incubation by alamar blue method; assay type: functional; procedure, shortened: as §2
MCF7 [6] = experiment: Antiproliferative activity against human MCF7 cells after 3 days incubation by alamar blue method; assay type: functional; procedure, shortened: as §2
HL-60 [7] = experiment: Induction of apoptosis in human HL60 cells by propidium iodide staining based flow cytometric analysis; assay type: functional
Procedure, shortened: (§3)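 After treatment, cells harvested, fixed in ice-cold 70% ethanol at 4 °C, stained 30 min at 37 °C in the dark with 100 µg/mL propidium iodide plus 10 µg/mL RNase A; 10,000 gated cells analysed at 488 nm with debris excluded; apoptosis followed over time; mean ± S.E.M. of three independent experiments run in triplicate.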

K562 [8] = experiment: Induction of apoptosis in human K562 cells by propidium iodide staining based flow cytometric analysis; assay type: functional; settings: TDE = time-dependent effect; procedure, shortened: as §3
MCF7 [9] = experiment: Induction of apoptosis in human MCF7 cells by propidium iodide staining based flow cytometric analysis; assay type: functional; procedure, shortened: as §3

- GI50 (HL-60 [4]; HL-60, 72 h): 2.11 µM
- GI50 (K562 [5]; K562, 72 h): > 10 µM
- GI50 (MCF7 [6]; MCF7, 72 h): > 10 µM
SMILES: N#C/C(=C\c1c(-c2ccccc2)[nH]c2ccccc12)C(=O)c1cccs1
- EC50 (MT4): 0.4 µM
- EC50 (CCRF-CEM): 1.2 µM
- EC50 (WIL2-NS): 6.4 µM
- EC50 (CCRF-SB): 0.6 µM
- EC50 (MRC5): 20 µM
- EC50 [1]: 45 µM
- EC50 (SK-MEL-28): 28 µM
- EC50 [2]: 4 µM
- EC50 (DU-145): 11 µM
- EC50 (HepG2): 25 µM
- EC50 (MCF7 [3]): 29 µM
- Activity (HL-60 [4]): Dose-dependent effect
- Activity (K562 [5]): Dose-dependent effect
- Activity (MCF7 [6]): Dose-dependent effect
- Activity (HL-60 [7]): 61.3%
- Activity (HL-60 [7]; TDE = time-dependent effect): tde
- Activity (K562 [8]): tde
- Activity (MCF7 [9]): 34.1%
- Activity (MCF7 [9]; TDE = time-dependent effect): tde
